In ChEMBL document CHEMBL3616442, “Unconventional Knoevenagel-type indoles: Synthesis and cell-based studies for the identification of pro-apoptotic agents” (Eur J Med Chem, 2015):
pEC50: −log10 of the molar value.

Key:
MT4 = assay: Antiproliferative activity against human MT4 cells after 96 hrs by MTT assay; format: functional, cell-based; settings: MT4, 96 h
Outline: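 Exponentially growing MT-4 cells (CD4+ human T-cells carrying integrated HTLV-1 genome), seeded at 1×10^5 cells/mL in RPMI-1640 with 10% FCS and antibiotics. Serial dilutions of compound (DMSO stock 100 mM, diluted in medium), 37 °C, 5% CO₂, 96 h. Viability read by MTT. 50% inhibition versus untreated controls by linear regression. Mean ± SD of three independent determinations.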

CCRF-CEM = assay: Growth inhibition of human CCRF-CEM cells after 48 hrs by sulforhodamine B assay; format: functional
Outline: (§1)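 NCI 60-cell-line screen. Compounds tested at five 10-fold dilutions from 10^-4 to 10^-8 M. Cells exposed for the last 48 h of a 72 h incubation, growth estimated by sulforhodamine B protein assay. GI50 is the concentration giving 50% growth inhibition. Values beyond the tested range are expressed as greater or lesser than the extreme concentration.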

HL-60(TB) = assay: Growth inhibition of human HL-60(TB) cells after 48 hrs by sulforhodamine B assay; format: functional; settings: HL-60, 48 h
Outline: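 NCI 60-cell-line screen, HL-60(TB) included. Compound given at five 10-fold dilutions from 10^-4 to 10^-8 M. Cells exposed for the last 48 h of a 72 h incubation. Growth or viability estimated by sulforhodamine B protein assay. GI50 is the concentration giving 50% growth inhibition. Values outside the tested range are reported as greater or less than the highest or lowest concentration.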

K562 = assay: Growth inhibition of human K562 cells after 48 hrs by sulforhodamine B assay; format: functional; settings: K562, 48 h; outline: as §1
[1] = Growth inhibition of human MOLT4 cells after 48 hrs by sulforhodamine B assay; format: functional; settings: MOLT-4, 48 h; outline: as §1
[2] = Growth inhibition of human RPMI8226 cells after 48 hrs by sulforhodamine B assay; format: functional; settings: RPMI-8226, 48 h
SR = assay: Growth inhibition of human SR cells after 48 hrs by sulforhodamine B assay; format: functional
A549 = assay: Growth inhibition of human A549 cells after 48 hrs by sulforhodamine B assay; format: functional; settings: A549, 48 h; outline: as §1
[3] = Growth inhibition of human EKVX cells after 48 hrs by sulforhodamine B assay; format: functional; outline: as §1
HOP-62 = assay: Growth inhibition of human HOP62 cells after 48 hrs by sulforhodamine B assay; format: functional; settings: HOP-62, 48 h; outline: as §1
[4] = Growth inhibition of human HOP92 cells after 48 hrs by sulforhodamine B assay; format: functional; settings: HOP-92, 48 h; outline: as §1
NCI-H226 = assay: Growth inhibition of human NCI-H226 cells after 48 hrs by sulforhodamine B assay; format: functional; settings: NCI-H226, 48 h; outline: as §1
HCT-116 = assay: Growth inhibition of human HCT116 cells after 48 hrs by sulforhodamine B assay; format: functional; settings: HCT-116, 48 h; outline: as §1
HCT-15 = assay: Growth inhibition of human HCT15 cells after 48 hrs by sulforhodamine B assay; format: functional; settings: HCT-15, 48 h; outline: as §1
KM12 = assay: Growth inhibition of human KM12 cells after 48 hrs by sulforhodamine B assay; format: functional; settings: KM12, 48 h; outline: as §1
[5] = Growth inhibition of human SF295 cells after 48 hrs by sulforhodamine B assay; format: functional; settings: SF-295, 48 h
[6] = Growth inhibition of human SF539 cells after 48 hrs by sulforhodamine B assay; format: functional; settings: SF-539, 48 h
SNB-19 = assay: Growth inhibition of human SNB19 cells after 48 hrs by sulforhodamine B assay; format: functional; settings: SNB-19, 48 h
U-251 = assay: Growth inhibition of human U251 cells after 48 hrs by sulforhodamine B assay; format: functional; settings: U-251, 48 h
[7] = Growth inhibition of human LOXIMVI cells after 48 hrs by sulforhodamine B assay; format: functional; settings: LOX IMVI; outline: as §1
Malme-3M = assay: Growth inhibition of human MALME-3M cells after 48 hrs by sulforhodamine B assay; format: functional; outline: as §1
M14 = assay: Growth inhibition of human M14 cells after 48 hrs by sulforhodamine B assay; format: functional; settings: M14, 48 h; outline: as §1
SK-MEL-2 = assay: Growth inhibition of human SK-MEL-2 cells after 48 hrs by sulforhodamine B assay; format: functional; settings: SK-MEL-2, 48 h
SK-MEL-5 = assay: Growth inhibition of human SK-MEL-5 cells after 48 hrs by sulforhodamine B assay; format: functional; settings: SK-MEL-5, 48 h
UACC-257 = assay: Growth inhibition of human UACC257 cells after 48 hrs by sulforhodamine B assay; format: functional; settings: UACC-257, 48 h
UACC-62 = assay: Growth inhibition of human UACC62 cells after 48 hrs by sulforhodamine B assay; format: functional; settings: UACC-62, 48 h
OVCAR-3 = assay: Growth inhibition of human OVCAR3 cells after 48 hrs by sulforhodamine B assay; format: functional; settings: OVCAR-3, 48 h; outline: as §1
OVCAR-4 = assay: Growth inhibition of human OVCAR4 cells after 48 hrs by sulforhodamine B assay; format: functional; settings: OVCAR-4, 48 h; outline: as §1
OVCAR-5 = assay: Growth inhibition of human OVCAR5 cells after 48 hrs by sulforhodamine B assay; format: functional; settings: OVCAR-5, 48 h
[8] = Growth inhibition of human NCI-ADR-RES cells after 48 hrs by sulforhodamine B assay; format: functional; outline: as §1
SK-OV-3 = assay: Growth inhibition of human SKOV3 cells after 48 hrs by sulforhodamine B assay; format: functional; settings: SK-OV-3, 48 h
786-0 = assay: Growth inhibition of human 786-0 cells after 48 hrs by sulforhodamine B assay; format: functional; settings: 786-0, 48 h; outline: as §1
ACHN = assay: Growth inhibition of human ACHN cells after 48 hrs by sulforhodamine B assay; format: functional; outline: as §1
CAKI-1 = assay: Growth inhibition of human CAKI-1 cells after 48 hrs by sulforhodamine B assay; format: functional; settings: CAKI-1, 48 h; outline: as §1
SN12C = assay: Growth inhibition of human SN12C cells after 48 hrs by sulforhodamine B assay; format: functional
TK-10 = assay: Growth inhibition of human TK10 cells after 48 hrs by sulforhodamine B assay; format: functional; settings: TK-10, 48 h
UO-31 = assay: Growth inhibition of human UO31 cells after 48 hrs by sulforhodamine B assay; format: functional; settings: UO-31, 48 h
PC-3 = assay: Growth inhibition of human PC3 cells after 48 hrs by sulforhodamine B assay; format: functional; settings: PC-3, 48 h
DU-145 = assay: Growth inhibition of human DU145 cells after 48 hrs by sulforhodamine B assay; format: functional; settings: DU-145, 48 h; outline: as §1
MCF7 = assay: Growth inhibition of human MCF7 cells after 48 hrs by sulforhodamine B assay; format: functional; settings: MCF7, 48 h; outline: as §1
[9] = Growth inhibition of human BT549 cells after 48 hrs by sulforhodamine B assay; format: functional; settings: BT-549, 48 h; outline: as §1
T47D = assay: Growth inhibition of human T47D cells after 48 hrs by sulforhodamine B assay; format: functional
MDA-MB-468 = assay: Growth inhibition of human MDA-MB-468 cells after 48 hrs by sulforhodamine B assay; format: functional; settings: MDA-MB-468, 48 h; outline: as §1
[10] = Growth inhibition of human RXF393 cells after 48 hrs by sulforhodamine B assay; format: functional; settings: RXF 393, 48 h

COc1ccc(-c2[nH]c3ccc(OC)cc3c2/C=C(\C#N)S(=O)(=O)c2ccccc2)cc1
pEC50 (MT4): 6.70 | GI50 (CCRF-CEM): 1.3 µM | GI50 (HL-60(TB)): 0.899 µM | GI50 (K562): 0.508 µM | GI50 [1]: 0.765 µM | GI50 [2]: 1.3 µM | GI50 (SR): 0.305 µM | GI50 (A549): 2.8 µM | GI50 [3]: 3.3 µM | GI50 (HOP-62): 3.1 µM | GI50 [4]: 0.698 µM | GI50 (NCI-H226): 3.7 µM | GI50 (HCT-116): 0.539 µM | GI50 (HCT-15): 0.632 µM | GI50 (KM12): 0.654 µM | GI50 [5]: 0.76 µM | GI50 [6]: 0.51 µM | GI50 (SNB-19): 3.2 µM | GI50 (U-251): 0.563 µM | GI50 [7]: 1.2 µM | GI50 (Malme-3M): 3.2 µM | GI50 (M14): 0.5 µM | GI50 (SK-MEL-2): 9 µM | GI50 (SK-MEL-5): 0.319 µM | GI50 (UACC-257): 46.1 µM | GI50 (UACC-62): 0.66 µM | GI50 (OVCAR-3): 0.359 µM | GI50 (OVCAR-4): 2.1 µM | GI50 (OVCAR-5): 4.6 µM | GI50 [8]: 0.494 µM | GI50 (SK-OV-3): 0.901 µM | GI50 (786-0): 2.1 µM | GI50 (ACHN): 1.8 µM | GI50 (CAKI-1): 4.2 µM | GI50 (SN12C): 2.3 µM | GI50 (TK-10): 5 µM | GI50 (UO-31): 3.1 µM | GI50 (PC-3): 0.534 µM | GI50 (DU-145): 0.875 µM | GI50 (MCF7): 0.851 µM | GI50 [9]: 4.8 µM | GI50 (T47D): 0.905 µM | GI50 (MDA-MB-468): 1.3 µM

N#C/C(=C\c1c(-c2ccccc2)[nH]c2ccccc12)S(=O)(=O)c1ccccc1
pEC50 (MT4): 6.40 | GI50 (CCRF-CEM): 2.6 µM | GI50 (HL-60(TB)): 1.8 µM | GI50 (K562): 0.348 µM | GI50 [1]: 2.2 µM | GI50 [2]: 0.714 µM | GI50 (SR): 17.3 µM | GI50 (A549): 3.7 µM | GI50 [3]: 6.2 µM | GI50 (HOP-62): 9.3 µM | GI50 [4]: 10.3 µM | GI50 (NCI-H226): 4.1 µM | GI50 (HCT-116): 2 µM | GI50 (HCT-15): 1.1 µM | GI50 (KM12): 0.652 µM | GI50 [5]: 2.4 µM | GI50 [6]: 2.5 µM | GI50 (SNB-19): 8.3 µM | GI50 (U-251): 2.6 µM | GI50 [7]: 4.6 µM | GI50 (Malme-3M): 8.4 µM | GI50 (M14): 3.8 µM | GI50 (SK-MEL-2): 12.7 µM | GI50 (SK-MEL-5): 1.82 µM | GI50 (UACC-257): 18.2 µM | GI50 (UACC-62): 2.6 µM | GI50 (OVCAR-3): 1.4 µM | GI50 (OVCAR-4): 5.5 µM | GI50 (OVCAR-5): 13.9 µM | GI50 [8]: 1.1 µM | GI50 (SK-OV-3): 6.8 µM | GI50 (786-0): 9.2 µM | GI50 (ACHN): 7 µM | GI50 (CAKI-1): 5.5 µM | GI50 [10]: 3.6 µM | GI50 (SN12C): 5.2 µM | GI50 (TK-10): 5.6 µM | GI50 (UO-31): 6.7 µM | GI50 (PC-3): 3.4 µM | GI50 (DU-145): 2.9 µM | GI50 (MCF7): 2.2 µM | GI50 [9]: 11.6 µM | GI50 (T47D): 3.8 µM | GI50 (MDA-MB-468): 1.9 µM

CCOC(=O)C(=Cc1c(-c2ccccc2)[nH]c2ccccc12)C(=O)OCC
pEC50 (MT4): 5.64 | GI50 (CCRF-CEM): 2.6 µM | GI50 (HL-60(TB)): 4.4 µM | GI50 (K562): 3.6 µM | GI50 [1]: 3.9 µM | GI50 [2]: 0.219 µM | GI50 (SR): 2.1 µM | GI50 (A549): 6.4 µM | GI50 [3]: 12.4 µM | GI50 (HOP-62): 5.5 µM | GI50 [4]: 8.8 µM | GI50 (NCI-H226): 11.4 µM | GI50 (HCT-116): 4.3 µM | GI50 (HCT-15): 4.1 µM | GI50 (KM12): 3.5 µM | GI50 [5]: 7.6 µM | GI50 [6]: 14.5 µM | GI50 (SNB-19): 23.9 µM | GI50 (U-251): 4.9 µM | GI50 [7]: 5.6 µM | GI50 (Malme-3M): 8.9 µM | GI50 (M14): 4.2 µM | GI50 (SK-MEL-2): 4.7 µM | GI50 (SK-MEL-5): 3.8 µM | GI50 (UACC-257): 7.5 µM | GI50 (UACC-62): 4.6 µM | GI50 (OVCAR-3): 4.2 µM | GI50 (OVCAR-4): 10.5 µM | GI50 (OVCAR-5): 18.5 µM | GI50 [8]: 2.9 µM | GI50 (SK-OV-3): 13.6 µM | GI50 (786-0): 12.9 µM | GI50 (ACHN): 4.4 µM | GI50 (CAKI-1): 10.3 µM | GI50 [10]: 3.7 µM | GI50 (SN12C): 5.1 µM | GI50 (TK-10): 13.6 µM | GI50 (UO-31): 4 µM | GI50 (PC-3): 3.3 µM | GI50 (DU-145): 9.7 µM | GI50 (MCF7): 4.5 µM | GI50 [9]: 5.3 µM | GI50 (T47D): 2.7 µM | GI50 (MDA-MB-468): 3.1 µM
